Measured values: ChEMBL document CHEMBL5724801, “EUbOPEN Chemogenomics Library - Multiplex” (2024)
“And” between values parts separate entries of the source, which are not always exact repeats. Equal values may be shown once.

Tested on: HEK-293T
Test: Multiplex assay against HEK293T
Type: toxicity, cell-based
Conditions: human
How it was run: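 Hoechst33342, BioTracker Green Microtubule Cytoskeleton Dye, MitoTracker Red and Annexin V Alexa Fluor 680 were added to live cells at seeding, and imaging on a CQ1 microscope at 37°C and 5% CO2 followed compound addition. Gating by CellPathfinder machine learning separated cells into Hoechst high-intensity objects or normal cells, then normal cells into healthy, pyknosed or fragmented nuclei, then pyknosed cells into mitotic or apoptotic. Per cents of healthy-nucleus cells are reported for the tubulin, mitochondrial-mass and membrane-permeability phenotypes.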

[1] = 12 h, 1 µM, compound concentration 1 uM
[2] = 12 h, 10 µM, compound concentration 10 uM
[3] = 24 h, 1 µM, compound concentration 1 uM
[4] = 24 h, 10 µM, compound concentration 10 uM
[5] = 48 h, 1 µM, compound concentration 1 uM
[6] = 48 h, 10 µM, compound concentration 10 uM

## COCCCN1CCC(NC(=O)c2cc(Cl)c(N)c3c2OCC3)CC1 [PRUCALOPRIDE]
[1]
  Population Apoptotic (%): 22% and 31%
  Population Fragmented Nuclei (%): 10% and 4%
  Population Healthy Nuclei (%): 80% and 82%
  Population Hoechst High Intensity Objects (%): 8% and 7%
  Population Membrane Permeable-Phenotype (%): 0%
  Population Mitochondria Different-Phenotype (%): 36% and 59%
  Population Mitotic Cells (%): 77% and 68%
  Population Normal (%): 91% and 92%
  Population Pyknosed Nuclei (%): 9% and 12%
  Population Tubulin-Different-Phenotype (%): 21% and 16%
  Total Cell Count: 416 and 397
[2]
  Population Apoptotic (%): 37% and 56%
  Population Fragmented Nuclei (%): 8% and 10%
  Population Healthy Nuclei (%): 74% and 72%
  Population Hoechst High Intensity Objects (%): 4% and 10%
  Population Membrane Permeable-Phenotype (%): 0%
  Population Mitochondria Different-Phenotype (%): 59% and 75%
  Population Mitotic Cells (%): 62% and 43%
  Population Normal (%): 95% and 89%
  Population Pyknosed Nuclei (%): 17%
  Population Tubulin-Different-Phenotype (%): 43% and 35%
  Total Cell Count: 421 and 261
[3]
  Population Apoptotic (%): 20% and 28%
  Population Fragmented Nuclei (%): 11% and 8%
  Population Healthy Nuclei (%): 78% and 84%
  Population Hoechst High Intensity Objects (%): 5% and 4%
  Population Membrane Permeable-Phenotype (%): 1% and 0%
  Population Mitochondria Different-Phenotype (%): 18% and 39%
  Population Mitotic Cells (%): 79% and 71%
  Population Normal (%): 94% and 95%
  Population Pyknosed Nuclei (%): 10% and 6%
  Population Tubulin-Different-Phenotype (%): 14% and 10%
  Total Cell Count: 590 and 546
[4]
  Population Apoptotic (%): 28% and 50%
  Population Fragmented Nuclei (%): 8% and 13%
  Population Healthy Nuclei (%): 77% and 73%
  Population Hoechst High Intensity Objects (%): 4% and 9%
  Population Membrane Permeable-Phenotype (%): 0%
  Population Mitochondria Different-Phenotype (%): 48% and 51%
  Population Mitotic Cells (%): 71% and 50%
  Population Normal (%): 95% and 90%
  Population Pyknosed Nuclei (%): 13% and 12%
  Population Tubulin-Different-Phenotype (%): 32% and 25%
  Total Cell Count: 531 and 341
[5]
  Population Apoptotic (%): 24% and 21%
  Population Fragmented Nuclei (%): 15% and 11%
  Population Healthy Nuclei (%): 76% and 81%
  Population Hoechst High Intensity Objects (%): 2% and 1%
  Population Membrane Permeable-Phenotype (%): 1% and 0%
  Population Mitochondria Different-Phenotype (%): 16% and 15%
  Population Mitotic Cells (%): 75% and 78%
  Population Normal (%): 97% and 98%
  Population Pyknosed Nuclei (%): 7% and 6%
  Population Tubulin-Different-Phenotype (%): 11% and 9%
  Total Cell Count: 1001 and 832
[6]
  Population Apoptotic (%): 20% and 35%
  Population Fragmented Nuclei (%): 16%
  Population Healthy Nuclei (%): 77% and 75%
  Population Hoechst High Intensity Objects (%): 1% and 3%
  Population Membrane Permeable-Phenotype (%): 1% and 0%
  Population Mitochondria Different-Phenotype (%): 32% and 31%
  Population Mitotic Cells (%): 79% and 64%
  Population Normal (%): 98% and 96%
  Population Pyknosed Nuclei (%): 6% and 7%
  Population Tubulin-Different-Phenotype (%): 16% and 15%
  Total Cell Count: 772 and 528

## c1ccc2nc(N3CCNCC3)ccc2c1 [QUIPAZINE]
[1]
  Population Apoptotic (%): 6.35% and 5.69%
  Population Fragmented Nuclei (%): 1.8% and 5.66%
  Population Healthy Nuclei (%): 49.61% and 16.98%
  Population Hoechst High Intensity Objects (%): 0%
  Population Membrane Permeable-Phenotype (%): 0.52% and 0%
  Population Mitochondria Different-Phenotype (%): 33.16% and 11.11%
  Population Mitotic Cells (%): 93.65% and 94.31%
  Population Normal (%): 100%
  Population Pyknosed Nuclei (%): 48.59% and 77.36%
  Total Cell Count: 389 and 159
[2]
  Population Apoptotic (%): 10.22% and 12.62%
  Population Fragmented Nuclei (%): 1.36% and 2.36%
  Population Hoechst High Intensity Objects (%): 0.68% and 0%
  Population Membrane Permeable-Phenotype (%): 0.65% and 4.76%
  Population Mitochondria Different-Phenotype (%): 23.53% and 19.05%
  Population Mitotic Cells (%): 89.78% and 87.38%
  Population Normal (%): 99.32% and 100%
  Population Pyknosed Nuclei (%): 46.6% and 81.1%
  Total Cell Count: 296 and 127
[3]
  Population Apoptotic (%): 10.39% and 10%
  Population Fragmented Nuclei (%): 1.31% and 1.74%
  Population Healthy Nuclei (%): 73.44% and 34.3%
  Population Hoechst High Intensity Objects (%): 0%
  Population Membrane Permeable-Phenotype (%): 2.9% and 0%
  Population Mitochondria Different-Phenotype (%): 14.29% and 11.86%
  Population Mitotic Cells (%): 89.61% and 90%
  Population Normal (%): 100%
  Population Pyknosed Nuclei (%): 25.25% and 63.95%
  Population Tubulin-Different-Phenotype (%): 16.29% and 6.78%
[4]
  Population Apoptotic (%): 18.49% and 17.05%
  Population Fragmented Nuclei (%): 1.63% and 1.53%
  Population Healthy Nuclei (%): 74.08% and 31.3%
  Population Hoechst High Intensity Objects (%): 0.41% and 0%
  Population Membrane Permeable-Phenotype (%): 1.1% and 0%
  Population Mitochondria Different-Phenotype (%): 15.98% and 14.63%
  Population Mitotic Cells (%): 81.51% and 82.95%
  Population Normal (%): 99.59% and 100%
  Population Pyknosed Nuclei (%): 24.29% and 67.18%
  Population Tubulin-Different-Phenotype (%): 15.98% and 9.76%
[5]
  Population Fragmented Nuclei (%): 2.36% and 0.5%
  Population Healthy Nuclei (%): 83.55% and 65%
  Population Hoechst High Intensity Objects (%): 0.15% and 0%
  Population Membrane Permeable-Phenotype (%): 6.88% and 1.54%
  Population Mitochondria Different-Phenotype (%): 14.83% and 16.15%
  Population Mitotic Cells (%): 95.81% and 81.16%
  Population Normal (%): 99.85% and 100%
  Population Pyknosed Nuclei (%): 14.09% and 34.5%
[6]
  Population Apoptotic (%): 13.64% and 6.25%
  Population Fragmented Nuclei (%): 3.18% and 1.42%
  Population Healthy Nuclei (%): 86.82% and 64.54%
  Population Hoechst High Intensity Objects (%): 0%
  Population Membrane Permeable-Phenotype (%): 5.34% and 3.3%
  Population Mitochondria Different-Phenotype (%): 17.59% and 12.09%
  Population Mitotic Cells (%): 86.36% and 93.75%
  Population Normal (%): 100%
